# SUMO HTRF inh: inhibitors of in vitro SUMOylation cascade, primary screen, biochemical, HTRF, uHTS | SUMO-conjugating enzyme UBC9 (Homo sapiens), P63279 | HTRF SUMOylation assay, SAE1/SAE2 + UBC9 | inhibition, % at 35 µM | 290,000 tested, 0.36% active | AID 2006, 2009; in the data active = inhibition above about 50%, passing the limit was not always enough
# Target sequence (P63279 whole entry, looked up): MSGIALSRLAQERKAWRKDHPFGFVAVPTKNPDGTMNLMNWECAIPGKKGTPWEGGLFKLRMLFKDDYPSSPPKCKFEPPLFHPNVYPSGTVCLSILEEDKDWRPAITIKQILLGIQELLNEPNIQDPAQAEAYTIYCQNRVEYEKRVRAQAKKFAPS
# Fh CTSL1 inh: Fasciola hepatica cathepsin L1 inhibitors, primary screen, counter-screen for PFM18AAP inhibitor project, biochemical, QFRET, fluorogenic peptide substrate; recombinant F. hepatica cathepsin L1, Z-Leu-Arg-MCA fluorescence; inhibition, % at 5.96 µM; 300,000 tested, 0.49% active; AID 1906, 2009;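 active = inhibition above the mean of all tested compounds plus 3 SD, set per screening campaign, cut at about 17% in these data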;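 note: 0% = plate median of test compound wells and 100% = 1 µM Z-Phe-Ala-diazomethylketone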
# NSD2 HMT inh: NSD2 histone methyltransferase inhibitors, primary screen, biochemical, AlphaScreen, single concentration, set 2; 310,000 tested, 0.54% active; AID 743445, 2014; Histone-lysine N-methyltransferase NSD2 (Homo sapiens), O96028; NSD2 peptide methylation, 120 min; inhibition, % at 12.5 µM; in the data active = inhibition above about 50%
# TDP2 inh: human TDP2 enzyme inhibitors, primary screen, biochemical, epi absorbance, recombinant enzyme; 370,000 tested, 0.34% active; inhibition, % at 12.8 µM; T5PNP hydrolysis, p-nitrophenol absorbance 415 nm; Tyrosyl-DNA phosphodiesterase 2 (Homo sapiens), O95551;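 active = inhibition above the mean of all tested compounds plus 3 SD, set per campaign, cut at about 25% in these data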;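 note: 0% = DMSO with enzyme and 100% = buffer with substrate but no TDP2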
# Target sequence (O95551 whole entry, looked up): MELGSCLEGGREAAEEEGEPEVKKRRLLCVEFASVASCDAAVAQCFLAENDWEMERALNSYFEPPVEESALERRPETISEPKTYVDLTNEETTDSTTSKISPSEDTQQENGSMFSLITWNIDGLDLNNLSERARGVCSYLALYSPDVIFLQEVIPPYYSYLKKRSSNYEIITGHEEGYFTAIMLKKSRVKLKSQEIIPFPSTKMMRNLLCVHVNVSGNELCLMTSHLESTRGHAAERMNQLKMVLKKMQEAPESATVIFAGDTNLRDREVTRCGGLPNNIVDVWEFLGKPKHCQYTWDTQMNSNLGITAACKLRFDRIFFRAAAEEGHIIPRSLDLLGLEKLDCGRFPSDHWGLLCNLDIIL
#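 System: recombinant human TDP2 / Amount: 120 nM TDP2 per well / Also added: 5 mM T5PNP chromogenic substrate / Doses: 12.8 µM single point, 1% DMSO / Incubation: 2 h at 37 °C / Detection: p-Nitrophenol epi absorbance / Evaluation: % inhibition relative to enzyme-containing and enzyme-free wells / Repeats: singlicate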
# * marks the source's active call; other numbers are inactive results; / = not tested or not shown. Shown are actives, neighbours in structure and some others; about 1.2% of the full set was active somewhere.
SMILES,SUMO HTRF inh,Fh CTSL1 inh,NSD2 HMT inh,TDP2 inh
CCOc1cccc(C=NNC(=O)C(=O)Nc2cccc(C(F)(F)F)c2)c1O,/,/,2,-10
Cn1c(SCc2ccc(C#N)cc2)nnc1-c1ccncc1,8,1,0,-5
CCOc1ccc(-n2c(SCC(=O)Nc3ccc(S(=O)(=O)Nc4nccs4)cc3)nnc2-c2ccc(C(C)(C)C)cc2)cc1,/,/,-3,-7
O=C(CCCN1C(=O)C2CCCCN2C1=O)N1CCN(c2ccc([N+](=O)[O-])cc2)CC1 (configuration not stated),-3,20*,1,3
O=C(NNc1cc(N2CCOCC2)nc(N2CCOCC2)n1)c1ccc(Cl)cc1Cl,86*,3,14,-2
CC(Oc1ccc2c(-c3ccccc3)cc(=O)oc2c1)C(=O)N1CCC[C@@H]1C(N)=O (some centres not stated),0,42*,/,9
Cc1ccsc1-c1nc(-c2ccccc2)c(-c2ccccc2)[nH]1,-9,19*,2,13
CCC(C)NC(=O)C(Cc1ccccc1)NS(=O)(=O)c1ccc2c(c1)CCC(=O)N2 (configuration not stated),3,-1,-4,11
CCOC(=O)C1CCCN(C(=O)c2ccncc2)CC1 (configuration not stated),/,/,-1,12
CCCCC/C=C\C/C=C\C/C=C\CCCCC(=O)O,/,34*,/,-1
CCCN1CCc2c(sc(NC(=O)CCS(=O)(=O)c3ccccc3)c2C(=O)OC)C1,12,27*,13,8
O=C1/C(=C/c2ccc(N3CCOCC3)o2)SC(=Nc2ccccc2)N1CCc1c[nH]c2ccccc12,17,18*,/,/
COc1cc(C2C=C(c3cccs3)Nc3ncnn32)cc(OC)c1OC (configuration not stated),53*,/,/,/
Cc1cc(C)n(C(=O)/C(C#N)=N/Nc2cc(Cl)cc(Cl)c2)n1,5,20*,9,/
NC(=O)CN1C(=O)C(O)(CC(=O)/C=C\c2ccc3c(c2)OCO3)c2ccccc21 (configuration not stated),-8,2,/,-5
CC1(C)Oc2ccc(C(=O)NC3CCCC3)cc2NC1=O,/,/,0,3
CCC(=O)N1CCC1(C)C(=O)Nc1nccs1 (configuration not stated),/,/,0,-5
CCOC(=O)[C@]12CCC=C1N(Cc1ccco1)C(=O)[C@H](CC(=O)N1CCCCC1)C2,/,/,/,3
CC(C)(C)NC(=O)C1(C)CCC(=O)N1C1CC1 (configuration not stated),/,/,/,-1
CC(=O)Nc1ccc(CN2CCN(C3CCCC3)C(CCO)C2)cc1 (configuration not stated),4,-1,-2,-1
CCOC(=O)C1CCN(Cc2cn[nH]c2-c2ccccc2)CC1,8,-1,126*,7
COc1cccc(/C=N/NC(=O)C(=O)N/N=C/c2cccc(OC)c2O)c1O,71*,/,15,-2
C=CCN(C#N)c1nc(OC)nc(N2CCCC2)n1,-4,3,2,6
CC1=C(C#N)c2nc(N)c(C#N)c(C)c2/C1=C\c1ccc(OCC(=O)O)c(Cl)c1,19,3,57*,0
O=C(O)C(C(=O)O)=C1C2CC3CC(C2)CC1C3,-1,1,2,1
SMILES,SUMO HTRF inh,Fh CTSL1 inh,NSD2 HMT inh,TDP2 inh
Nc1nc(-c2cc(O)ccc2[N+](=O)[O-])cc(-c2ccccc2)c1[N+](=O)[O-],98*,/,-1,0
Cc1ccc(C)c(C(=O)CCC(=O)Nc2ccc(N3CCN(C)CC3)cc2C)c1,/,/,7,3
CC1CCCN(C2=C(NS(=O)(=O)c3ccc(Br)cc3)C(=O)c3ccccc3C2=O)C1 (configuration not stated),55,1,15,20
Cc1cccc(OC(=O)NCCOC(=O)N(O)c2ccc(Cl)cc2)c1,6,19*,-3,-4
CCN1Cc2nnn(Cc3ccccc3)c2-c2cc(N3CCCC3)ccc2S1(=O)=O,/,/,/,9
O=C1CCCc2cc3c(cc21)CC1(C3)Cc2cc3c(cc2C1)C(=O)CCC3,82*,3,-2,-11
CC1=C(C#N)C(=O)N(C2CCS(=O)(=O)C2)C(=O)/C1=C\c1ccco1 (configuration not stated),90*,5,/,/
O=C(c1cccc(F)c1)N1CCN(C2CCCCC2)CC1,4,1,0,5
CCN1CCCC1CNC(=O)c1ccc2c(c1)N(Cc1ccccc1F)C(=O)c1ccccc1S2(=O)=O (configuration not stated),-6,52*,15,-4
Cc1c(NC(=O)COc2cccc(Cl)c2Cl)c(=O)n(-c2ccccc2)n1C,/,23*,0,-23
COc1cc(/C=C(\C#N)C(=O)Nc2cccc(C(=O)O)c2)ccc1OCc1ccc(C)cc1,20,8,1,13
O=C(OCC#CCSc1nnc(-c2cccc3ccccc23)o1)c1ccc(SC(F)(F)F)cc1,/,/,/,-12
O=S1(=O)c2c(NCc3ccco3)cccc2Oc2ccccc2CN1Cc1cn(Cc2ccccc2C(F)(F)F)nn1,/,/,/,12
CC(=O)N1CCc2c(sc(NC(=O)c3cccc(N4C(=O)CCC4=O)c3)c2C(N)=O)C1,24,25*,37,6
S=C1Cc2ccccc2N1,60*,/,/,15
CCc1ccc2c(c1)C(NC(C)=O)C(=O)N2CCN1CCOCC1 (configuration not stated),60*,1,-2,22
CN(C)c1ccc(C(CNC(=O)c2ccc(Br)o2)N2CCCC2)cc1 (configuration not stated),/,/,6,/
CC1(C)CC2CC(C)(CN2C(=O)COC(=O)c2ccccc2C(F)(F)F)C1 (configuration not stated),/,/,-3,-15
CC(C)(C)OC(=O)N1CCC(C(=O)N[C@@H](Cc2ccccc2)C(=O)O)(c2ccccc2)CC1,0,5,-1,-5
O=C(Nc1ccc(F)cc1)OCc1cn(Cc2ccc(Cl)cc2)nn1,/,/,-2,4
O=C(COC(=O)COc1cccc(F)c1)NCCC1=CCCCC1,0,-10,3,5
O=C(CNC(=O)c1ccccc1)OCC(=O)N1c2ccccc2Sc2ccccc21,0,34*,-1,5
C/C(=N\NC(=O)c1nnn(-c2nonc2N)c1CN1CCc2ccccc21)c1ccccc1O,44,-7,26,-22
COc1ccc(CCN2CCC(CN3C(=S)NC[C@@H]3Cc3ccccc3)CC2)cc1OC,/,/,/,2
CCOC(=O)NNc1ccc2nonc2c1[N+](=O)[O-],77*,24*,/,/
Oc1ccc(/C=N/NC(=S)Nc2cccnc2)cc1O,24,5,75*,-8
COC(=O)c1c(N)n(-c2ccc(NC(C)=O)cc2)c2nc3ccccc3nc12,23,-2,6,1
COc1ccccc1CC(=O)c1ccccc1OC,/,/,-2,8
COc1ccc(Nc2ccc(OC)cc2)cc1,56*,-2,/,1

# High-throughput results from PubChem.
